Screening results: PubChem, several laboratories
STK33 inh – blocks human STK33 kinase activity | inhibition, % at 10 µM | 320,000 tested, 0.073% active | AID 2661 | Q9BYT3 | purified STK33, MBP phosphorylation, ADP-Glo luminescence;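 active means inhibition at or above 25%, using the most active replicate where run in duplicate; inactive means inhibition below 25%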
MEKK2 mut-MEK5 – signal of MEK5 binding to mutant human MEKK2 PB1 domain | bead flow cytometry, Alexa488-MEK5 binding to MEKK2 mutant | percent response, % at 10 µM | 290,000 tested, 0.35% active | AID 1530; in the data active means percent response above about 24%, passing the limit was not always enough
GSK3A inh – human GSK-3 alpha kinase inhibition; P49840; ADP-Glo luminescence, 60 min; inhibition, % at 10 µM; 320,000 tested, 0.1% active;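 active means more than half of replicates show inhibition above 20%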;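 further: GST-tagged GSK-3 alpha with peptide substrate and 25 µM ATP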
MEKK2 WT-MEK5 – raises or lowers MEK5 binding to wildtype human MEKK2 PB1 domain | Q9Y2U5 | bead flow cytometry, Alexa488-MEK5 binding to MEKK2 WT; actives lie on both sides | binding response (% of control), % at 10 µM | 290,000 tested, 1.1% active | AID 1531; in the data active means binding response below about 67% or above about 130%
GSK3B inh – inhibitors of human GSK3beta kinase | P49841 | GST-GSK3beta kinase, ADP-Glo luminescence, 60 min; active compounds read low | activity score (negative = inhibition), % at 10 µM | 300,000 tested, 0.038% active;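 active means more than half of replicate wells score below -50%, meaning over 50% inhibition versus plate controls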
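Assay system: GST-tagged human GSK3beta kinase, cell-free; Input: 1.6 ng GSK3beta; Medium: Tris/MgCl2 kinase buffer; Timing: 60 min enzyme reaction, room temperature; Signal: ADP-Glo luminescence quantifying ADP generated by kinase; Evaluation: score relative to plate controls; Benchmarks: DMSO neutral wells and GW8510 at 20 µM as positive.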
MEKK3 PB1 HTS – modulators (inhibitors or enhancers) of MEK5 binding to human MEKK3 PB1 domain; Q99759; bead-based flow cytometry, Alexa488-MEK5 binding to MEKK3; actives lie on both sides; 0 = blocked by unlabeled MEK5, 100 = vehicle; binding response (% of control), % at 10 µM; 290,000 tested, 1.4% active; AID 1529;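 active means binding response more than 3 SD above or below the average of its plate-row segment, actives on both sides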;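 further: Alexa488 bead fluorescence after subtracting the streptavidin-only scavenger bead signal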
Target sequence (Q99759 whole entry, looked up, the tested form may be a part): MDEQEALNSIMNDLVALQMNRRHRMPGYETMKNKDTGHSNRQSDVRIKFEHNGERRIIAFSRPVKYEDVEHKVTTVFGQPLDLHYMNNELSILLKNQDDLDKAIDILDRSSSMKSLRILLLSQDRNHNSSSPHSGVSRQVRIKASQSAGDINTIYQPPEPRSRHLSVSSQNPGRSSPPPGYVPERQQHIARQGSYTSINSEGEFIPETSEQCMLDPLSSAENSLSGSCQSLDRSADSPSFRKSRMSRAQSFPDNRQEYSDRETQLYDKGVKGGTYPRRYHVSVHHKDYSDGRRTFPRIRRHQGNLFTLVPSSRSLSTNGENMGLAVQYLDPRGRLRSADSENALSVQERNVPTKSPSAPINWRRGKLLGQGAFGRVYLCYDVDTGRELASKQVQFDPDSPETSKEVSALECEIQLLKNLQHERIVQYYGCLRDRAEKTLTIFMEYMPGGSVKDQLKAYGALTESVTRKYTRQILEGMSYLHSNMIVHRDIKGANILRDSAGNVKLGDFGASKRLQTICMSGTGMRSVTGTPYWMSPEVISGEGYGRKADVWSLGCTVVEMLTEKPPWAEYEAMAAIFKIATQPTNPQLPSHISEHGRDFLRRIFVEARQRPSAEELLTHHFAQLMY
MEKK2wt confirm – raises or lowers MEK5 binding to wildtype human MEKK2, retest; binding response (% of control), % at 10 µM; bead flow cytometry, Alexa488-MEK5 binding to MEKK2 WT; actives lie on both sides; shares compounds with MEKK3 PB1 HTS; 5,900 tested, 2.4% active; in the data active means binding response below about 16% or above about 210%; inactive means in between
MEKK2mut confirm – signal of MEK5 binding to mutant human MEKK2, retest. shares compounds with MEKK3 PB1 HTS. bead flow cytometry, Alexa488-MEK5 binding to MEKK2 mutant. percent response, % at 10 µM. 5,900 tested, 2% active. AID 1893; in the data active means percent response mostly above about 71%, no sharp cut-off; inactive means mostly below about 38%;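 further: higher means compound restores mutant binding toward wildtype level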
MEKK3-MEK5 inh – confirmation of inhibitors of MEK5 binding to human MEKK3. binding response (% of control), % at 10 µM. shares compounds with MEKK3 PB1 HTS. 5,900 tested, 1.8% active. AID 1894. bead flow cytometry, Alexa488-MEK5 binding to MEKK3; active compounds read low;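 active means binding response below 72% of control, or above a set upper limit, though filed actives all read lower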;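 further: lower values mean stronger disruption of MEK5 binding to MEKK3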
A number is an active result; - = inactive; . = no result shown; [ ] = another dose, or the depositor's remark. This is a sample that favours compounds with a hit; in the whole collection about 2.1% have one here.

SMILES | STK33 inh | MEKK2 mut-MEK5 | GSK3A inh | MEKK2 WT-MEK5 | GSK3B inh | MEKK3 PB1 HTS | MEKK2wt confirm | MEKK2mut confirm | MEKK3-MEK5 inh
CC(C)=CC(=O)N1CCCc2ccccc21 | - | - | - | - | - | - | . | . | .
O=C(/C=C/c1cccs1)N1CCN(c2ccc(F)cc2)CC1 | - | - | - | 62.0[inhibitor] | - | - | - | - | -
Cc1nonc1CC(=O)NC1CCCc2c1cnn2-c1ccc(F)cc1F (stereo not given) | . | - | . | - | - | - | . | . | .
Nc1ccc(Oc2ccc(Br)cc2)cc1 | - | - | - | - | - | 72.0[inhibitor] | - | - | -
CCc1ccc(C(C(=O)NCc2ccccc2)N(C(=O)c2csnn2)C2CC2)cc1 (stereo not given) | - | - | - | - | - | - | . | . | .
CCCn1cc(SCC(=O)NC2CCCC2)c2ccccc21 | - | - | - | - | - | - | . | . | .
CC(C)n1nc(C(=O)Nc2nnc(SCc3c(Cl)cccc3Cl)s2)c2ccccc2c1=O | - | - | - | - | - | - | . | . | .
COC(=O)c1ccc(C(=O)OC)c(NC(=O)CN2CCCCC2)c1 | - | - | - | - | - | - | . | . | .
CC(N=C1NC(C)(C)Cc2ccccc21)C(=O)O (stereo not given) | - | - | - | - | - | - | . | . | .
CCn1c(CC(=O)Nc2ccc(Cl)c(Cl)c2)nnc1SCc1ccc(Cl)cc1 | - | - | - | 14[inhibitor] | - | 8.0[inhibitor] | - | - | -
CCN(CC)CCN1c2ccccc2Sc2ccc3ccccc3c21 | - | - | - | 136 | - | - | - | - | -
CCC(C)(C)c1ccc(OCCCC[n+]2ccc(C)cc2)c(C(C)(C)CC)c1 | - | 56 | - | 189 | - | - | - | - | -
NS(=O)(=O)c1cc(C(=O)OCC(=O)Nc2ccc3c(c2)OCO3)ccc1Cl | - | . | - | . | . | . | . | . | .
Cc1ccc(C(=O)NCC(=O)OC(C)C(=O)Nc2ccccc2[N+](=O)[O-])s1 (stereo not given) | - | . | - | . | . | . | . | . | .
CCOC(=O)c1c(CSc2nc(C)cc(C)c2C#N)n(C)c2cc(Br)c(OC(C)=O)cc12 | - | - | - | - | - | - | . | . | .
O=C(CSc1nc2ccccc2c(=O)n1-c1ccccc1)N1CCc2ccccc2C1 | . | - | . | - | - | - | . | . | .
COc1ccc(-c2nnc3ccc(SCC(=O)Nc4nccs4)nn23)cc1OC | - | - | - | - | - | 128 | - | - | -
S=C(NCCCN1CCOCC1)N1CCN(c2nc(-c3ccc(Cl)cc3)cs2)CC1 | - | - | - | 163 | - | - | - | - | -
CN1CCN(C2=Cc3ccccc3Sc3cc(F)c(F)cc32)CC1 | - | - | - | - | - | - | . | . | .
CCOC(=O)NC1(C(F)(F)F)NC(=O)N(C2CCCCC2)C1=O (stereo not given) | - | - | - | -4.0[inhibitor] | - | - | - | - | -
O=C(CN1C(=O)c2cccnc2Oc2ccc(Cl)cc21)N1CCOCC1 | - | - | - | - | - | - | . | . | .
COc1ccc(-c2[nH]c(-c3ccc(C)cc3)nc2SCC(=O)Nc2nccs2)cc1 | - | - | - | - | - | 134 | - | - | -
CN(C)c1ccc(/C=N\Nc2nc(-c3ccccc3)cc(=O)[nH]2)cc1 | . | - | . | - | - | 59[inhibitor] | - | - | -
CCOC(=O)C(NC(=O)c1ccccc1Cl)(Nc1ccc(C)c(C)c1)C(F)(F)F (stereo not given) | - | - | - | - | - | - | . | . | .
CCNc1c(NC(=O)c2ccc3c(c2)OCO3)c(=O)oc2ccccc12 | - | - | - | - | - | - | . | . | .
SMILES | STK33 inh | MEKK2 mut-MEK5 | GSK3A inh | MEKK2 WT-MEK5 | GSK3B inh | MEKK3 PB1 HTS | MEKK2wt confirm | MEKK2mut confirm | MEKK3-MEK5 inh
CC(=O)Nc1sc(N/N=C/c2ccccc2)nc1-c1ccc(C)cc1 | - | - | - | - | - | - | . | . | .
Cc1nc([N+](=O)[O-])c(Br)n1CC(=O)c1ccc(Br)cc1 | - | - | - | - | - | 133 | - | - | -
N#Cc1ccccc1NC(=O)CSc1ccc([N+](=O)[O-])cn1 | - | - | - | - | - | - | . | . | .
Cc1nc2ccccc2c2oc(C(=O)N3CCC(N4CCCCC4)CC3)cc12 | - | 26.0 | - | 138.0 | . | - | - | - | -
CCOC(=O)N1CCN(C(=O)c2ccc(OC)cc2)CC1 | - | - | - | - | - | - | . | . | .
CCCCn1cc(SCC(=O)O)c2ccccc21 | - | - | - | -1.0[inhibitor] | - | -1.0[inhibitor] | - | - | -
O=C(Nc1cccc(-c2csc(Nc3ccc(Cl)cc3)n2)c1)c1cccc(C(F)(F)F)c1 | - | - | - | - | - | 123 | - | - | -
Cn1c(=O)n(C)c2cc(S(=O)(=O)NCCOCCO)ccc21 | - | - | - | -1.0[inhibitor] | - | 2.0[inhibitor] | - | - | -
NS(=O)(=O)c1ccc(NC(=O)CN2CCc3ccccc3C2)cc1 | - | - | - | - | - | - | . | . | .
CCn1c(SCC(=O)NCC(=O)Nc2ccc(F)cc2)nnc1-c1cccs1 | - | - | - | -4.0[inhibitor] | - | 0.0[inhibitor] | - | - | -
CN(C)S(=O)(=O)c1ccc(NC(=O)C2CC3C=CC2C3)cc1 (stereo not given) | - | - | - | 9.0[inhibitor] | - | 3.0[inhibitor] | - | - | -
Cc1ccsc1C(=O)N1CCCC(CCC(=O)NCc2ccc(F)c(F)c2)C1 (stereo not given) | - | - | - | - | - | - | . | . | .
Cc1cc(C)c(COc2ccc(/C=N/n3c(C)n[nH]c3=S)cc2)c(C)c1 | - | - | - | - | - | 72[inhibitor] | - | - | -
CC(C)OCCCN1CN(S(=O)(=O)c2ccccc2)c2nc3ccccc3nc21 | - | - | - | 11.0[inhibitor] | - | 6.0[inhibitor] | - | - | -
CN(CC(=O)Nc1ccccc1Br)C(=O)c1cc([N+](=O)[O-])ccc1N1CCOCC1 | - | . | - | . | - | . | . | . | .
Cc1cccc(N2CCN(C(=S)Nc3ccc4nc(N5CCN(C)CC5)cc(C)c4c3)CC2)c1C | . | - | . | 47[inhibitor] | - | 30[inhibitor] | - | - | -
O=C(Nc1cccc(F)c1)C1CCCCC1 | - | . | - | . | . | . | . | . | .
